Laboratory results reported in ChEMBL document CHEMBL1221381, “Heterocyclic compounds and aromatic diglycosides from Bretschneidera sinensis” (J Nat Prod, 2010).
≈ marks a conversion by molar mass, not a printed value.

Assays:
NCI-H446 [1] = experiment: Cytotoxicity against human NCI-H446 cells after 72 hrs by MTT assay; format: functional, cell-based; settings: NCI-H446, 72 h
Procedure, shortened: (§1)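 Test samples (>95% pure) were dissolved in DMSO and diluted with PBS to a 1000 µg mL-1 solution. This was serially diluted in PBS to 100–3.125 µg mL-1 solutions. Human cells were seeded at (4-6) × 10^4 cells/mL, and 10 µL/well of sample was added 24 h after seeding. Plates were incubated 72 h at 37 °C in humidified 5% CO2. Viability was read by MTT at 570 nm. Doxorubicin served as positive control.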

HL-60 [2] = experiment: Cytotoxicity against human HL60 cells after 72 hrs by MTT assay; format: functional, cell-based; settings: HL-60, 72 h; procedure, shortened: as §1
[3] = Cytotoxicity against human PC3M cells after 72 hrs by MTT assay; format: functional, cell-based; settings: PC-3M; procedure, shortened: as §1
HCT-116 [4] = experiment: Cytotoxicity against human HCT116 cells after 72 hrs by MTT assay; format: functional, cell-based; settings: HCT-116, 72 h; procedure, shortened: as §1
NCI-H446 [5] = experiment: Cytotoxicity against human NCI-H446 cells at 100 ug/ml after 72 hrs by MTT assay; format: functional; settings: NCI-H446, 72 h, read-out: GI; procedure, shortened: as §1
HL-60 [6] = experiment: Cytotoxicity against human HL60 cells at 100 ug/ml after 72 hrs by MTT assay; format: functional; settings: HL-60, 72 h, read-out: GI; procedure, shortened: as §1
[7] = Cytotoxicity against human PC3M cells at 100 ug/ml after 72 hrs by MTT assay; format: functional; settings: PC-3M, read-out: GI; procedure, shortened: as §1
HCT-116 [8] = experiment: Cytotoxicity against human HCT116 cells at 100 ug/ml after 72 hrs by MTT assay; format: functional; settings: HCT-116, 72 h, read-out: GI; procedure, shortened: as §1

| Compound | IC50 (NCI-H446 [1]) [µg/mL] | IC50 (HL-60 [2]) [µg/mL] | IC50 [3] [µg/mL] | IC50 (HCT-116 [4]) [µg/mL] | inhibition of growth at 100 µg/mL (NCI-H446 [5]) [%] | inhibition of growth at 100 µg/mL (HL-60 [6]) [%] | inhibition of growth at 100 µg/mL [7] [%] | inhibition of growth at 100 µg/mL (HCT-116 [8]) [%] |
| --- | --- | --- | --- | --- | --- | --- | --- | --- |
| COc1cc2sc(=S)n(C)c(=O)c2cc1O [BRETSCHNEIDERAZINE A] | 79.2 (≈ 310 µM) | > 100 | > 100 | > 100 | 53.9 | 9.91 | 29.4 | 0 |
| COc1ccc2c(=O)n(C)c(=S)sc2c1OC [BRETSCHNEIDERAZINE B] | 60.2 (≈ 224 µM) | > 100 | > 100 | > 100 | 41.3 | 8.04 | 0 | 0 |
| COc1cc(C=O)ccc1O[C@@H]1O[C@H](CO[C@@H]2OC[C@](O)(CO)[C@H]2O)[C@@H](O)[C@H](O)[C@H]1O [BRETSCHNEIDEROSIDE A] | > 100 | > 100 | > 100 | > 100 | 29.7 | 0.14 | 0 | 0 |
| O=Cc1ccc(O[C@@H]2O[C@H](CO[C@@H]3OC[C@](O)(CO)[C@H]3O)[C@@H](O)[C@H](O)[C@H]2O)c(O)c1 [BRETSCHNEIDEROSIDE B] | > 100 | > 100 | > 100 | > 100 | 38.4 | 7.25 | 0 | 0 |
| COc1cc(CO[C@@H]2O[C@H](CO[C@@H]3OC[C@](O)(CO)[C@H]3O)[C@@H](O)[C@H](O)[C@H]2O)ccc1O [BRETSCHNEIDEROSIDE C] | > 100 | > 100 | > 100 | > 100 | 40.7 | 5.68 | 6.35 | 9.3 |
| COc1cccc2c1C(=O)c1c(O)c3c(c(O)c1C2=O)C[C@@](O)(C(=O)CO)C[C@@H]3O[C@H]1C[C@H](N)[C@H](O)[C@H](C)O1 [DOXORUBICIN] | 0.0248 (≈ 0.0456 µM) | 0.457 (≈ 0.841 µM) | < 0.001 | 0.286 (≈ 0.526 µM) | 91.2 | 94.7 | 96.4 | 93.1 |
